ChEMBL document CHEMBL1124266, “Stereoelectronic factors influencing the biological activity and DNA interaction of synthetic antitumor agents modeled on CC-1065” (J Med Chem, 1988)
Active and inactive are the calls of the source. The rule behind the calls is not given here.

Key:
[1] = Pseudo-first order rate constant at pH 3 followed spectrophotometrically; format: ADME
Procedure, shortened: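 Acid-catalyzed cyclopropyl ring opening in methanolic buffer at pH 3, tracked by loss of the 344–370 nm absorption band. Residual long-wavelength absorbance at 2 weeks subtracted. Rate from ln(A/A₀) vs time, linear for at least 2 half-lives. Drug 20–120 µM.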

[2] = test system: P388; test: In vivo optimum dose given on days 1, 5, and 9 to mice implanted intraperitoneally with P388 leukemia cells; format: functional, Mus musculus
Procedure, shortened: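 P388 cells (10⁶/mouse) implanted ip into male BDF1 mice on day 0. Dosing ip on days 1, 5 and 9 in 2% DMA/10% Emulphor 620-P/water vehicle. Six mice per group. Optimum dose given in mg/kg per day, judged by increase in median life span.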

[3] = Lipophilic/hydrophilic partitioning (RP-TLC); format: ADME; details: 2:1 DMF-saline
Procedure, shortened: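 Reverse-phase TLC developed in 2:1 DMF–saline (0.9% NaCl). Plates scanned at 350 nm. R_f values averaged from two to four determinations.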

[4] = test system: P388; test: In vivo % increase in life span of treated animals (OD) over that of control mice bearing tumor, determined against P388 leukemia cells; format: functional, Mus musculus
Procedure, shortened: (§1)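 Male BDF1 mice inoculated ip with 10⁶ P388 cells (tumor passaged in DBA/2 females) on day 0. Drug ip on days 1, 5, 9 in 2% DMA, 10% Emulphor 620-P, water. Six mice per group. %ILS = (median death day treated / median death day untreated control − 1) × 100, at optimum dose. 30-day survivors counted as cured.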

[5] = test system: L1210; test: In vitro concentration required to inhibit 50% growth of murine L1210 leukemia cells; format: functional; details: Mus musculus, read-out: ID50 (the source's name)
Procedure, shortened: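 Mouse L1210 leukemia cells in RPMI 1634 with 5% fetal calf serum, 0.075% sodium bicarbonate, penicillin 0.1 mg/mL and streptomycin 50 μg/mL. Drug aliquots added to tubes, then cells at approximately 5 × 10³ cells/mL. Incubation 37 °C for 3 days; cell number by Coulter counter. ID₅₀ = nM concentration giving 50% growth inhibition.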

[6] = test system: Nucleic Acid; test: Induced circular dichroism (ICD), expressed as molar ellipticity, in the presence of calf-thymus DNA; format: functional; details: Bos taurus
Procedure, shortened: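 Drug stock (1–4 mg/mL in DMA, DMF or DMSO) injected into calf-thymus DNA (11 × 10⁻⁵ M) in 0.01 M phosphate buffer pH 7.2. Final drug 0.85 × 10⁻⁵ M, base-to-drug ratio 13. Stood 24 h at room temperature before CD spectrum. Value is molar ellipticity at long-wavelength maximum, ca. 350 nm.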

[7] = test system: P388; test: In vivo % increase in life span of treated animals (OD) over that of control mice bearing tumor, determined against P388 leukemia cells; NA=no activity(<20% ILS); format: functional, organism-based; details: Mus musculus
Procedure, shortened: (§2)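 P388 leukemia kept by serial passage in female DBA/2 mice. Male BDF1 mice were given 10^6 cells ip on day 0. Drug was given ip on days 1, 5 and 9 in 2% DMA/10% Emulphor 620-P/water, with six mice per group. Optimum dose was in mg/kg per day. %ILS came from the median day of death versus untreated tumor-bearing controls. Mice alive at 30 days were counted as cured.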

[8] = test system: Mus musculus; test: In vivo % increase in life span of treated animals (OD) over that of control mice bearing P388 leukemia; format: functional; procedure, shortened: as §1
[9] = test system: Mus musculus; test: In vivo optimum dose (OD), given on days 1, 5, and 9 to mice bearing P388 leukemia; format: functional; procedure, shortened: as §2

| Structure (SMILES) | k [1] | OD [2] | Rf [3] | ILS [4] | IC50 [5] | ICD [6] | ILS [7] | ILS [8] | OD [9] |
| --- | --- | --- | --- | --- | --- | --- | --- | --- | --- |
| Cc1c[nH]c2c1C13CC1CN(C(=O)c1ccccc1)C3=CC2=O (stereo not given) | 9e-06 | 12 mg/kg/day | 0.63 | 71% | 3 nM | < 0.001 | – | – | – |
| COc1c(O)ccc2cc(C(=O)N3CC4CC45C3=CC(=O)c3[nH]cc(C)c35)[nH]c12 (stereo not given) | 1e-05 | 0.05 mg/kg/day | 0.63 | 55% | 0.1 nM | 0.037 | – | – | – |
| Cc1c[nH]c2c1C13CC1CN(S(=O)(=O)c1ccccc1)C3=CC2=O (stereo not given) | – | – | 0.58 | – | 900 nM | – | – | – | – |
| Cc1c[nH]c2c1C13CC1CN(C(=O)c1cc4ccccc4[nH]1)C3=CC2=O (stereo not given) | 1e-05 | 0.4 mg/kg/day | 0.45 | 90% | 0.2 nM | 0.036 | – | – | – |
| CCCCCCCCCC(=O)N1CC2CC23C1=CC(=O)c1[nH]cc(C)c13 (stereo not given) | – | 40 mg/kg/day | 0.07 | – | 100 nM | 0 | inactive | – | – |
| Cc1c[nH]c2c1C13CC1CN(C(=O)c1cc4cc(NC(=O)c5cc6cc(NC(N)=O)ccc6[nH]5)ccc4[nH]1)C3=CC2=O (stereo not given) | – | 0.1 mg/kg/day | – | 121% | 0.3 nM | 0.075 | – | – | – |
| Cc1c[nH]c2c1C13CC1CN(C(=O)c1cc4cc(NC(=O)c5cc6ccccc6[nH]5)ccc4[nH]1)C3=CC2=O (stereo not given) | – | 0.05 mg/kg/day | 0.3 | 159% | 0.01 nM | 0.07 | – | – | – |
| Cc1c[nH]c2c1C13CC1CN(C(=O)c1ccc[nH]1)C3=CC2=O (stereo not given) | – | 1 mg/kg/day | 0.7 | 71% | 2 nM | 0.01 | – | – | – |
| Cc1c[nH]c2c1C13CC1CN(C(=O)c1cc4cc(NC(=O)c5cc6ccccc6o5)ccc4[nH]1)C3=CC2=O (stereo not given) | 1e-05 | 0.05 mg/kg/day | 0.3 | 170% | 0.02 nM | 0.05 | – | – | – |
| Cc1c[nH]c2c1C13CC1CN(C(=O)c1cc4cc(NC(=O)c5ccccc5)ccc4[nH]1)C3=CC2=O (stereo not given) | – | 0.05 mg/kg/day | 0.43 | 82% | 0.07 nM | 0.036 | – | – | – |
| Cc1c[nH]c2c1C13CC1CN(C(=O)c1ccc(NC(=O)c4ccccc4)cc1)C3=CC2=O (stereo not given) | – | 0.5 mg/kg/day | 0.42 | 83% | 0.5 nM | 0.011 | – | – | – |
| CCCCCC(=O)N1CC2CC23C1=CC(=O)c1[nH]cc(C)c13 (stereo not given) | 8e-06 | 2 mg/kg/day | 0.35 | 100% | 3 nM | 0 | – | – | – |
| Cc1c[nH]c2c1C13CC1CN(C(=O)c1cc4ccccc4o1)C3=CC2=O (stereo not given) | 1.1e-05 | – | – | – | 0.04 nM | 0.006 | – | 110% | 0.25 mg/kg/day |
| Cc1c[nH]c2c1C13CC1CN(C(=O)c1ccccn1)C3=CC2=O (stereo not given) | 1.2e-05 | 15 mg/kg/day | 0.76 | 69% | 10 nM | 0 | – | – | – |
| Cc1c[nH]c2c1C13CC1CN(C(=O)c1cc4cc(NC(=O)c5cc6cc(NC(=O)c7ccccc7)ccc6[nH]5)ccc4[nH]1)C3=CC2=O (stereo not given) | – | 0.1 mg/kg/day | 0.3 | 77% | 0.01 nM | 0.033 | – | – | – |
| Cc1c[nH]c2c1C13CC1CN(C(=O)c1ccc4ccccc4n1)C3=CC2=O (stereo not given) | 1.2e-05 | 6 mg/kg/day | 0.5 | 142% | 10 nM | 0.001 | – | – | – |
| Cc1c[nH]c2c1C13CC1CN(C(=O)OC(C)(C)C)C3=CC2=O (stereo not given) | 5e-06 | – | 0.35 | – | 300 nM | 0 | – | – | – |
| CC(=O)N1CC2CC23C1=CC(=O)c1[nH]cc(C)c13 (stereo not given) | – | 3 mg/kg/day | 0.9 | 45% | 20 nM | 0 | – | – | – |
| CCCCCC(=O)Nc1ccc2nc(C(=O)N3CC4CC45C3=CC(=O)c3[nH]cc(C)c35)ccc2c1 (stereo not given) | – | 21 mg/kg/day | 0.15 | 127% | 100 nM | – | – | – | – |
| Cc1c[nH]c2c1C13CC1CN(C(=O)c1cc4cc(NC(N)=O)ccc4[nH]1)C3=CC2=O (stereo not given) | 1e-05 | 0.06 mg/kg/day | 0.89 | 65% | 0.6 nM | 0.047 | – | – | – |
| COc1ccc2[nH]c(C(=O)N3CC4CC45C3=CC(=O)c3[nH]cc(C)c35)cc2c1 (stereo not given) | 1e-05 | 0.05 mg/kg/day | 0.47 | 95% | 0.01 nM | 0.022 | – | – | – |
| Cc1c[nH]c2c1C13CC1CN(S(C)(=O)=O)C3=CC2=O (stereo not given) | 3e-06 | 25 mg/kg/day | 0.82 | 60% | 100 nM | 0 | – | – | – |
| Cc1c[nH]c2c1C13CC1CN(C(=O)c1ccc4ccccc4c1)C3=CC2=O (stereo not given) | – | 6 mg/kg/day | 0.46 | 73% | 7 nM | 0 | – | – | – |
| COc1c(O)c2c(c3cc(C(=O)N4CCc5c4c(O)c(OC)c4[nH]c(C(=O)N6C[C@H]7C[C@@]78C6=CC(=O)c6[nH]cc(C)c68)cc54)[nH]c13)CCN2C(N)=O [(+)-CC-1065] | – | 0.1 mg/kg/day | 0.39 | 62% | 0.07 nM | 0.28 | – | – | – |
| Cc1c[nH]c2c1C13CC1CN(C(=O)c1cc4ccccc4n1C)C3=CC2=O (stereo not given) | 1e-05 | – | – | – | 10 nM | 0.003 | – | 44% | 8 mg/kg/day |
| Cc1c[nH]c2c1C13CC1CN(C(=O)c1cc4ccccc4s1)C3=CC2=O (stereo not given) | 1.1e-05 | 0.8 mg/kg/day | 0.41 | 100% | 0.3 nM | 0.007 | – | – | – |
| CC1=C(C(=O)N2CC3CC34C2=CC(=O)c2[nH]cc(C)c24)Cc2ccccc21 (stereo not given) | – | 17 mg/kg/day | 0.39 | – | 30 nM | 0.004 | inactive | – | – |
